Calls of active or inactive are those of the source. The rule behind the calls is not given here.

Assay [1] concerns the target T1, Alpha-glucosidase MAL12 (Saccharomyces cerevisiae S288c, UniProt P53341). The assay is described as follows: Inhibition of yeast alpha-glucosidase at 2 mM after 10 to 30 mins.
Assay [2] can be described thus: Inhibition of almond beta-glucosidase at pH 7.3 after 10 to 30 mins. More on the design: species or system Prunus dulcis.
Assay [3] in a line: Inhibition of jack beans alpha-mannosidase at 2 mM after 10 to 30 mins. On the set-up: species or system Canavalia ensiformis.
Assay [4] can be described thus: Inhibition of Helix pomatia beta-mannosidase after 10 to 30 mins.
In assay [5] the target is T2, Uncharacterized protein (Sus scrofa, UniProt I3LIR5).
T2 sequence (I3LIR5 whole entry): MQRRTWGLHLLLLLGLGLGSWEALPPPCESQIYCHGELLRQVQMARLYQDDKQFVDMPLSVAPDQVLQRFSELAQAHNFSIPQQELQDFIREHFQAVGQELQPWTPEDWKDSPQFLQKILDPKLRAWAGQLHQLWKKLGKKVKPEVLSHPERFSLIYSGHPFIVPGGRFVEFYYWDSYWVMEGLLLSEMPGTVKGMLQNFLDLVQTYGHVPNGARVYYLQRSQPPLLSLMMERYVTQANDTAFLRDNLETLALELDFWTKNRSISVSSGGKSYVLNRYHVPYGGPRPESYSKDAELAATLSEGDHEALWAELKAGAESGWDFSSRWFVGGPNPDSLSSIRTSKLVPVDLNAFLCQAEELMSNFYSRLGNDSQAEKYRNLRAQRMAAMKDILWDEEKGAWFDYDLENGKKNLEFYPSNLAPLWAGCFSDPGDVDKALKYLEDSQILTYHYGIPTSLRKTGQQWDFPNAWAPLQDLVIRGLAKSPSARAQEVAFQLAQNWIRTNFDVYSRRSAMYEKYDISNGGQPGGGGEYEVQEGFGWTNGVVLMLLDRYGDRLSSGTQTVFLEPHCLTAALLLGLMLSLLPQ
Briefly: Inhibition of pig kidney trehalase after 10 to 30 mins.

Assay [6] can be described thus: Inhibition of Penicillium decumbens naringinase after 10 to 30 mins.
The target in assay [7] is Alpha-galactosidase (Coffea arabica) (UniProt Q42656). Briefly: Inhibition of green coffee bean alpha-galactosidase at 2 mM after 10 to 30 mins.
Sequence of Alpha-galactosidase (Coffea arabica) (Q42656 16-378 limits assumed): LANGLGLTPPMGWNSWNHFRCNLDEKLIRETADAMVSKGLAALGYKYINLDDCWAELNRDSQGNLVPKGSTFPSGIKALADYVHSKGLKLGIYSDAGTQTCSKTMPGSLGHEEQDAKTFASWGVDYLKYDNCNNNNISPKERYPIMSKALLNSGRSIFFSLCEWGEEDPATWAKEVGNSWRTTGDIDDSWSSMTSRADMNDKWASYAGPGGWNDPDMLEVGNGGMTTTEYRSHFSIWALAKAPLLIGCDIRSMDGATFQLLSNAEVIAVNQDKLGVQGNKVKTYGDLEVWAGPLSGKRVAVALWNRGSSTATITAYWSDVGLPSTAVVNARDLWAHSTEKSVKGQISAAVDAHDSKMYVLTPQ
The target of assay [8] is Oligo-1,6-glucosidase IMA1 (Saccharomyces cerevisiae S288c) (UniProt P53051). The assay is described as follows: Inhibition of yeast isomaltase at 2 mM after 10 to 30 mins.
Sequence of Oligo-1,6-glucosidase IMA1 (Saccharomyces cerevisiae S288c) (P53051 whole entry): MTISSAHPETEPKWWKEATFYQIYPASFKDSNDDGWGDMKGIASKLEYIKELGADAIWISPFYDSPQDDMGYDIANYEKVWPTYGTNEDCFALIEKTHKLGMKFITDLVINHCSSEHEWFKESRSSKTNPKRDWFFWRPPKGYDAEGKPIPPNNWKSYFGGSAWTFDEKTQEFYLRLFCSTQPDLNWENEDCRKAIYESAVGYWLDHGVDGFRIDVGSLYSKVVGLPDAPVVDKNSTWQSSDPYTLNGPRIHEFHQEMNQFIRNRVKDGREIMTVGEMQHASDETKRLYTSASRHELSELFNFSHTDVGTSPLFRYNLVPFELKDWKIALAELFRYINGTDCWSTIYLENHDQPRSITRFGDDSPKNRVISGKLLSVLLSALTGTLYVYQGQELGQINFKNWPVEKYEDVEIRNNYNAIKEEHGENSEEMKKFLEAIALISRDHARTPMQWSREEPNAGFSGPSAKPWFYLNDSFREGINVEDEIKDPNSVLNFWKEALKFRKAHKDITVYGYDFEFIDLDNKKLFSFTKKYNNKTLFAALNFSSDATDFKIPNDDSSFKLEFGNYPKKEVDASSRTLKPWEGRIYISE
Assay [9] deals with T1, Alpha-glucosidase MAL12. The assay is described as follows: Inhibition of yeast alpha-glucosidase after 10 to 30 mins.
Assay [10] can be described thus: Inhibition of jack beans alpha-mannosidase after 10 to 30 mins. More on the design: species or system Canavalia ensiformis.
For assay [11], the target named is T2, Uncharacterized protein. The assay is described as follows: Inhibition of pig kidney trehalase at 2 mM after 10 to 30 mins.
Assay [12] is described as follows: Inhibition of Aspergillus niger amyloglucosidase at 2 mM after 10 to 30 mins.
In assay [13] the target is T3, Glucosylceramidase (Bos taurus, UniProt Q2KHZ8).
T3 sequence (Q2KHZ8 whole entry): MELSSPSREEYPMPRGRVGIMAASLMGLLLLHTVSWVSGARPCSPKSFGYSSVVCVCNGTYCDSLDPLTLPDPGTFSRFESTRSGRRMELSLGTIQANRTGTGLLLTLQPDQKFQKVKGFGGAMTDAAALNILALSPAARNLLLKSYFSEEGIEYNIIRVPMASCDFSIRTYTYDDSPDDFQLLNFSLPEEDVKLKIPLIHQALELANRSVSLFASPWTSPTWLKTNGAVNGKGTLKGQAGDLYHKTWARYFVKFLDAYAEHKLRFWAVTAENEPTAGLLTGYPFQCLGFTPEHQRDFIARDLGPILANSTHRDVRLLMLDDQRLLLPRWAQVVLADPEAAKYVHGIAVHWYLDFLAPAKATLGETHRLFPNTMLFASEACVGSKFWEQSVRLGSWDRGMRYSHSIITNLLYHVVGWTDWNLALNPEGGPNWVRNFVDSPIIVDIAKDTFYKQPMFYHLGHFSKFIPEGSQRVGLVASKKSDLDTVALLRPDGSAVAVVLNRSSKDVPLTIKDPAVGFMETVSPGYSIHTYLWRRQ
Briefly: Inhibition of bovine liver beta-glucosidase at 2 mM after 10 to 30 mins.

Assay [14] is described as follows: Inhibition of Helix pomatia beta-mannosidase at 2 mM after 10 to 30 mins.
Assay [15] in a line: Binding affinity to almond beta-glucosidase by FRET assay. More on the design: species or system Prunus dulcis. Summed up:
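Direct titration: almond β-glucosidase 1.25 µM in 0.05 M potassium phosphate pH 7.3, 37 °C. Inhibitor stock (50 µM, made in the enzyme solution) added portion-wise to ~6 µM. Excitation 280 nm. Tryptophan emission read at 339 nm and dansyl emission at 515 nm at 10–15 ratios. Kd from least-squares fit to a 1:1 model. Reverse titration (enzyme into 1.0 µM inhibitor, 515 nm) gave confirmation.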

A short description of assay [16]: Inhibition of Aspergillus niger amyloglucosidase after 10 to 30 mins.

T1 sequence (P53341 whole entry): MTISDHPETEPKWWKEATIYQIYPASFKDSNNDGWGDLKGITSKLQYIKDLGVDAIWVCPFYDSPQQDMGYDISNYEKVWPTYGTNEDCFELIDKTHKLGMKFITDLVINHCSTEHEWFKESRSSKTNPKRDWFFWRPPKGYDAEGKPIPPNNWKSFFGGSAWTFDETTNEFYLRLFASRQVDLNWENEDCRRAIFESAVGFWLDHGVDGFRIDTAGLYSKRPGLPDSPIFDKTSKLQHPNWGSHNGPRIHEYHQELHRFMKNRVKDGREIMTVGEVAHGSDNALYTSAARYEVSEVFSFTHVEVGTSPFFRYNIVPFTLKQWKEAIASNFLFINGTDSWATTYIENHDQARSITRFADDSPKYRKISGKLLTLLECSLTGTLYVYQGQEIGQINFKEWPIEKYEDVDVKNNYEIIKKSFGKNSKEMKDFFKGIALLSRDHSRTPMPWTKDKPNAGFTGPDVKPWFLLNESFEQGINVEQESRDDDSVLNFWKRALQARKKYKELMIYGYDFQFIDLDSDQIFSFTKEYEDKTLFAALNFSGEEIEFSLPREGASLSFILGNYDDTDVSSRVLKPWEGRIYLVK

For `CCCCCCCC/N=C1\SC[C@@H]2[C@@H](O)[C@H](O)[C@@H](O)[C@@H](O)N12`, the Ki entry in assay [1] is “Not Active”; in [2], 0.76 µM; in assay [3], “Not Active”; in assay [4] it was “Not Active”; in assay [5] it was 13.4 µM; in [6] it was 0.23 µM. In addition, the inhibition entry in assay [7] and in [8] was “inactive” each time.

As to `CN(C)c1ccc(-c2cnc(-c3ccc(S(=O)(=O)NCCCC/N=C4\SC[C@@H]5[C@@H](O)[C@H](O)[C@@H](O)[C@@H](O)N45)cc3)o2)cc1`, the Ki was 714 µM in assay [9]; 0.55 µM in assay [2]; 235 µM in assay [10]; 522 µM in assay [4] (read-out: Ki); “Not Active” in assay [11]; “Not Active” in assay [12]. The compound further came in with a Ki in [6] of 1.2 µM. Moreover, the inhibition result in [7] and in assay [8] was “inactive” each time.

With `Cl.NCCCC/N=C1\SC[C@@H]2[C@@H](O)[C@H](O)[C@@H](O)[C@@H](O)N12`, the Ki entry in assay [1] is “Not Active”; in assay [2], 12.8 µM; in [13], “Not Active”; in assay [3] it was “Not Active”; in assay [14], “Not Active”; in [5], 116 µM. Moreover, the Ki result in [12] was “Not Active”; in assay [6], 1.8 µM. In addition, the inhibition entry in assay [7] and in assay [8] was “inactive” each time.

Regarding `CN(C)c1cccc2c(S(=O)(=O)NCCCC/N=C3\SC[C@@H]4[C@@H](O)[C@H](O)[C@@H](O)[C@@H](O)N34)cccc12`, the Ki in assay [9] is 246 µM; in assay [2] it was 0.36 µM; in assay [3] it was “Not Active”; in assay [4] (read-out: Ki), 387 µM; in assay [5], 293 µM; in assay [12] it was “Not Active”. In [6], this compound registered a Ki of 0.21 µM. Also, the inhibition entry in [7] and in [8] was “inactive” in each case. Also, the Kd in assay [15] amounted to 0.2 µM.

Consider `CCN(CC)c1ccc2cc(C(=O)NCCCC/N=C3\SC[C@@H]4[C@@H](O)[C@H](O)[C@@H](O)[C@@H](O)N34)c(=O)oc2c1`, for which the Ki is 313 µM in assay [9]; 0.45 µM in assay [2]; 199 µM in assay [10]; 11 µM in assay [4] (read-out: Ki); 28.2 µM in assay [5]; 167 µM in assay [16]. In [6], this compound registered a Ki of 0.072 µM. In addition, the inhibition entry in [7] and in [8] was “inactive” each time.

Broadly, the Ki is the dissociation constant of the complex between target and ligand, obtained from inhibition or displacement. For orientation: Kd means the constant that tells how readily two partners part at equilibrium. Read a low Kd as higher affinity.

These data come from ChEMBL document CHEMBL1268950, “Fluorescent-tagged sp2-iminosugars with potent β-glucosidase inhibitory activity” (Bioorg Med Chem, 2010).
